Series [1] deals with patients treated with single agent panobinostat. The settings on record: cited from earlier work.
Series [2] in a line: Pharmacokinetic analysis of AR-42 in patient plasma. The class given is in vivo, human.
The subject of series [3] is patients with relapsed MM. The series is described as follows: Response assessment, multiple myeloma patients. The class given is in vivo, human. The essentials:
(§1)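 Open-label, single-centre, first-in-human 3+3 dose-escalation trial. Adults with relapsed or refractory CLL, Hodgkin or non-Hodgkin lymphoma (WHO 2008) or MM (IMWG criteria) had to have had at least one prior therapy; MM patients had prior immunomodulatory agent and proteasome inhibitor. Test compound was given orally Mon/Wed/Fri for three weeks of each 28-day cycle at 20, 40, 50 or 70 mg, until unacceptable toxicity or progression.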

Series [4] relates to patients with relapsed lymphoma. As to the kind of experiment: Response assessment, lymphoma patients. The class given is in vivo, human. Put shortly:
as §1

Series [5] has as its system patients with relapsed hematologic malignancies. As to the kind of experiment: Phase 1 dose escalation trial of single-agent AR-42: safety and tolerability. It is filed as in vivo, human.
Series [6] relates to soluble CD44 (sCD44). The series is described as follows: ELISA for soluble CD44 in serum of MM patients. It is filed as in vivo, human. The essentials: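 Serum from relapsed multiple myeloma patients was collected at baseline before dosing and on cycle 1 day 15. Soluble human CD44 was measured by ELISA following the kit manufacturer's protocol. Patients took the oral HDAC inhibitor Monday, Wednesday and Friday for three weeks, then one week off, in 28-day cycles.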
Background: ELISA stands for enzyme-linked immunosorbent assay.

Series [7] is described as follows: QTc measurement. It is filed as in vivo, human.
For series [8], the system named is patients with relapsed hematologic malignancies. As to the kind of experiment: Response assessment, all 27 patients. It is filed as in vivo, human. The settings on record: 95% CI: 53.7 – 88.8. The essentials:
as §1

In series [9] the test system is MM cell lines (U266, H929, RPMI 8226, ARH-77, and IM-9). The settings on record: MM cell lines and primary MM cells; cited from earlier work.
The mark [10] stands for this setting: between the 20 and 40 mg dose levels.
Setting [11] is: between the 40 and 50 mg dose levels.

Bounds are passed on as bounds.

In the case of `Cc1[nH]c2ccccc2c1CCNCc1ccc(/C=C/C(=O)NO)cc1` [panobinostat], in series [1], the patients with fatigue is listed as 47.4%.
In the case of AR-42, the “peak concentration (geometric mean, %CV)” value is given as 0.335 (65.6) μM in series [2] (20 mg oral, day 19, plasma); 0.383 (56.2) μM in series [2] (20 mg oral, day one, plasma); 0.830 (27.9) μM in series [2] (40 mg oral, day 19, plasma); 0.794 (23.8) μM in [2] (40 mg oral, day one, plasma); 1.60 (37.5) μM in [2] (50 mg oral, day one, plasma). Moreover, the “fold increase in mean day one AUC0-∞” value came out at 1.9 fold in [2] (setting [10]) and 1.7 fold in series [2] (setting [11]). The “fold increase in mean day one Cmax” value in series [2] (setting [10]) came to 2.1 fold; in series [2] (setting [11]) it was 2.0 fold. For the same compound, the “Cycles of Treatment” value is reported as 1 cycles in [3] (MM patient ID 1, 20 mg (1a)); 3 cycles in series [3] (MM patient ID 4, 40 mg (2a)); 18 cycles in series [3] (MM patient ID 5, 40 mg (2a)); 3 cycles in [3] (MM patient ID 6, 40 mg (2a)); 3 cycles in series [3] (MM patient ID 7, 40 mg (1b)); 1 cycles in series [3] (MM patient ID 8, 40 mg (1b)). The “Cycles of Treatment” value in [3] (MM patient ID 10, 50 mg (2b)) stood at 1 cycles; in series [3] (MM patient ID 11, 50 mg (2b)), 1 cycles; in series [3] (MM patient ID 12, 50 mg (2b)), 1 cycles; in [3] (MM patient ID 13, 50 mg (2b)), 3 cycles; in series [3] (MM patient ID 17, 70 mg (3b)), 5 cycles; in series [3] (MM patient ID 20, 40 mg (4b)) it was 2 cycles. Besides, the “Cycles of Treatment” value in series [3] (MM patient ID 21, 40 mg (4b)) was determined as 1 cycles; in series [3] (MM patient ID 22, 40 mg (4b)), 2 cycles; in series [3] (MM patient ID 25, 40 mg (4b)), 2 cycles; in series [3] (MM patient ID 26, 40 mg (4b)) it was 1 cycles; in [3] (MM patient ID 27, 40 mg (4b)), 3 cycles. Further, the “duration of disease control, one patient with MM” value in series [3] (human, in vivo) is 19 months. Besides, the “MM patients who progressed during the first cycle” value in [3] (of 17 MM patients) is given as “four”. Besides, in series [4] (ongoing), the “duration of disease control, one patient with mantle cell lymphoma” value was 27 months. The “best response in patients with relapsed lymphoma” value in series [4] (ten patients) was “stable disease”. Besides, the “dose-limiting toxicities (DLTs)” value in [5] (in vivo) was “no DLTs were evident”. The “grade 3 or 4 fatigue” value in series [5] (in vivo) is reported as “no patient suffered grade 3 or 4 fatigue”. In series [5] (in vivo), the patients requiring hospitalization entry is given as “seven”. For the same compound, the “patients requiring temporary holds of study treatment” value in [5] (in vivo) is “seven”. The “patients with SAEs possibly, probably, or likely related to AR-42” value in [5] (in vivo) is listed as “five”. Further, the “patients with neutropenia (grade 1 – 3)” value in series [5] (in vivo) is reported as 11 patients. Besides, in series [5] (in vivo), the “patients with neutropenia (grade 1 – 4)” value was 12 patients. Moreover, in [5] (oral, three times weekly (M-W-F) for three weeks of a 28-day cycle), the “maximum tolerated dose (MTD)” value was 40 mg. Further, the “reduction of sCD44, mean difference” value in [6] (10 MM patients, 95% CI: 3.19–32.72, paired t-test, p=0.0022) is 17.95. Besides, in series [6] (baseline vs cycle 1 day 15), the “MM patients with decreased sCD44 levels” value is “nine”. Moreover, the “MM patients in whom CD44 decreased more than 20% by day 15” value in [6] (cycle 1 day 15) is “four”. In addition, the “QTc prolongation, highest grade” value in series [7] (all 27 patients, not associated with cardiac events or dose reductions) is no more than 1 grade. Further, in series [7] (all patients, range 10 – 60, standard deviation 14.5), the “mean maximum QTc change” value is 27.4. In series [8], the “patients with stable disease for between 1 and 3 cycles” value was 20 of 27. For the same compound, the “potency in comparison to vorinostat” value in series [9] is “four- to seven-fold more potent”.

These data come from publication PMC5489371 (Leukemia & lymphoma, 2017).
